Experimental data reported in ChEMBL document CHEMBL1131197, “5'-substituted adenosine analogs as new high-affinity partial agonists for the adenosine A1 receptor” (J Med Chem, 1998).

Tests used:
Adenosine receptor A1 [1] = target: T1, Adenosine receptor A1 (Rattus norvegicus, UniProt P25099); test: Binding affinity against adenosine A1 receptor using [3H]DPCPX in rat cortical membranes in the presence of GTP.; type: cell membranes
T1 sequence (P25099 whole entry): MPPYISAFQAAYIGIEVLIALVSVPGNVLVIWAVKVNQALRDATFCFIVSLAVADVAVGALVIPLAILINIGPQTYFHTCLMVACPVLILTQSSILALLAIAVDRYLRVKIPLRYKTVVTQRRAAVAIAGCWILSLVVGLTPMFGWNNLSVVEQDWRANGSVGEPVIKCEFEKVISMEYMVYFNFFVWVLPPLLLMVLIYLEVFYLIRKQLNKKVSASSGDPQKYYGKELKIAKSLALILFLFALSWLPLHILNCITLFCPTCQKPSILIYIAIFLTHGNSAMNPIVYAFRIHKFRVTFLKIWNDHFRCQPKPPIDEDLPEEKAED
Method in brief: (§1)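 Rat cortical membranes, pre-incubated with 2 units/mL ADA at 37 °C before storage; protein by BCA. Nonspecific binding defined with 10 µM R-PIA. Line 1 run without GTP, line 2 with 1 mM GTP. Ki values are means of three independent experiments in duplicate unless otherwise noted.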

Adenosine receptor A1 [2] = target: T1, Adenosine receptor A1; test: Binding affinity against adenosine A1 receptor using [3H]DPCPX in rat cortical membranes in the absence of GTP; type: cell membranes; method in brief: as §1
Adenosine receptor A2a = Adenosine receptor A2a (Rattus norvegicus, UniProt P30543); test: Binding affinity against Adenosine A2A receptor using [3H]-CGS- 21680 as the radioligand in rat striatal membranes; type: cell membranes, Striatum, Membrane
[3] = target: T2, Adenosine receptor A1 (Rattus norvegicus) (UniProt P25099); test: Intrinsic activity for maximum stimulation of [35S]GTP-gamma-S, binding to adenosine A1 receptor in rat brain membranes; type: functional, cell membranes
T2 sequence (whole entry): T1 sequence (P25099 whole entry)
Method in brief: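 Rat brain membranes incubated with the agonist and [35S]GTPγS; nonspecific binding defined with 10 μM unlabelled GTPγS. Read-out is the maximal level of G protein activation by [35S]GTPγS binding, given ± SEM, with EC50 derived from the stimulation curves; n = 3-9.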

Adenosine receptor A1 [4] = target: T1, Adenosine receptor A1; test: Effective concentration for [35S]GTP-gamma-S, binding to adenosine A1 receptor in rat brain membranes; type: functional, cell membranes
Method in brief: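 Stimulation of [35S]GTPγS binding in rat brain membranes (same preparation as binding); nonspecific binding defined with 10 µM unlabeled GTPγS.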

Sequence of Adenosine receptor A2a (P30543 whole entry): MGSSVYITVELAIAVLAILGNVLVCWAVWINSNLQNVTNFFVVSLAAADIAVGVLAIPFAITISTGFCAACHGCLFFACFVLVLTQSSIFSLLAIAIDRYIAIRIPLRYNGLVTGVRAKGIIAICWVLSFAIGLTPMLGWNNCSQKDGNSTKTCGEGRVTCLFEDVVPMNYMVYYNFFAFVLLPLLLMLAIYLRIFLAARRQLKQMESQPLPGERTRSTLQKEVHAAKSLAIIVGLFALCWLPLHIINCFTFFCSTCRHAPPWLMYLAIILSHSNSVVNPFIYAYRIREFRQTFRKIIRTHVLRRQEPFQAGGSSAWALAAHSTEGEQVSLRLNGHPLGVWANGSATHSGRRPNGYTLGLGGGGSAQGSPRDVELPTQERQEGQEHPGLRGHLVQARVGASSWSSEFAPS

| SMILES | Ki (Adenosine receptor A1 [1]) [nM] | Ki (Adenosine receptor A1 [2]) [nM] | Ki (Adenosine receptor A2a) [nM] | Activity [3] [%] | EC50 (Adenosine receptor A1 [4]) [nM] |
| --- | --- | --- | --- | --- | --- |
| CCNC[C@H]1O[C@@H](n2cnc3c(NC4CCCC4)ncnc32)[C@H](O)[C@@H]1O | 8560 | 2410 | 42500 |  |  |
| CCSC[C@H]1O[C@@H](n2cnc3c(NC4CCCC4)ncnc32)[C@H](O)[C@@H]1O | 130 | 45 | 19000 | 65.6 | 127 |
| CSC[C@H]1O[C@@H](n2cnc3c(NC4CCCC4)ncnc32)[C@H](O)[C@@H]1O | 199 | 59 | 13500 | 40.2 | 99 |
| CCCSC[C@H]1O[C@@H](n2cnc3c(NC4CCCC4)ncnc32)[C@H](O)[C@@H]1O | 222 | 76 | 18800 | 84.1 | 384 |
| CC(C)CSC[C@H]1O[C@@H](n2cnc3c(NC4CCCC4)ncnc32)[C@H](O)[C@@H]1O | 149 | 41 | 10300 | 85.3 | 189 |
| CNC[C@H]1O[C@@H](n2cnc3c(NC4CCCC4)ncnc32)[C@H](O)[C@@H]1O | 2600 | 440 | 45500 | 96.4 | 1330 |
| C[Se]C[C@H]1O[C@@H](n2cnc3c(NC4CCCC4)ncnc32)[C@H](O)[C@@H]1O | 166 | 76 | 11300 | 50.3 | 225 |
| OC[C@H]1O[C@@H](n2cnc3c(NC4CCCC4)ncnc32)[C@H](O)[C@@H]1O |  |  |  | 100 |  |
| O[C@@H]1[C@H](O)[C@@H](CCl)O[C@H]1n1cnc2c(NC3CCCC3)ncnc21 | 61.5 | 9.5 | 8750 | 88 | 26 |
| CCCNC[C@H]1O[C@@H](n2cnc3c(NC4CCCC4)ncnc32)[C@H](O)[C@@H]1O | 14300 | 4640 | 14500 | 73 | 13900 |
